Test results published in ChEMBL document CHEMBL3352430, “4-Aminopyridyl-based CYP51 inhibitors as anti-Trypanosoma cruzi drug leads with improved pharmacokinetic profile and in vivo potency” (J Med Chem, 2014).
pEC50: −log10 of the molar value.

Key:
Intestine [1] = assay: Drug uptake in mouse intestine at 50 mg/kg, po in 20% HP-beta-CD measured at 8 hrs post dose; format: ADME, organism-based; design: dose 50 mg/kg, route oral; conditions: in vivo
In short: (§1)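 Female Swiss Webster mice, 8 weeks old, given a single 50 mg/kg oral gavage dose in 20% HPβCD or 20% Kolliphor. Tissues taken from three mice at 2 and 8 h post dose. Homogenized by probe sonication in PBS (1:4 w/v), protein precipitated with acetonitrile, and compound measured by LC-MS/MS in μM.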

Liver [2] = assay: Drug uptake in mouse liver at 50 mg/kg, po in 20% Kolliphor measured at 8 hrs post dose; format: ADME, organism-based; design: dose 50 mg/kg, route oral; conditions: in vivo; in short: as §1
Lung [3] = assay: Drug uptake in mouse lung at 50 mg/kg, po in 20% Kolliphor measured at 8 hrs post dose; format: ADME, organism-based; design: dose 50 mg/kg, route oral; conditions: in vivo; in short: as §1
Heart [4] = assay: Drug uptake in mouse heart at 50 mg/kg, po in 20% Kolliphor measured at 8 hrs post dose; format: ADME, organism-based; design: dose 50 mg/kg, route oral; conditions: in vivo; in short: as §1
[5] = Drug uptake in mouse fat at 50 mg/kg, po in 20% Kolliphor measured at 8 hrs post dose; format: ADME, organism-based, Adipose tissue; design: dose 50 mg/kg, route oral; conditions: in vivo; in short: as §1
[6] = Drug uptake in mouse skeletal muscle at 50 mg/kg, po in 20% Kolliphor measured at 8 hrs post dose; format: ADME, organism-based, Muscle tissue; design: dose 50 mg/kg, route oral; conditions: in vivo; in short: as §1
Brain [7] = assay: Drug uptake in mouse brain at 50 mg/kg, po in 20% Kolliphor measured at 8 hrs post dose; format: ADME, organism-based; design: dose 50 mg/kg, route oral; conditions: in vivo; in short: as §1
Brain [8] = assay: Drug uptake in mouse brain at 50 mg/kg, po in 20% Kolliphor measured at 2 hrs post dose; format: ADME, organism-based; design: dose 50 mg/kg, route oral; conditions: in vivo; in short: as §1
Brain [9] = assay: Drug uptake in mouse brain at 50 mg/kg, po in 20% HP-beta-CD measured at 8 hrs post dose; format: ADME, organism-based; design: dose 50 mg/kg, route oral; conditions: in vivo; in short: as §1
Liver [10] = assay: Drug uptake in mouse liver at 50 mg/kg, po in 20% HP-beta-CD measured at 8 hrs post dose; format: ADME, organism-based; design: dose 50 mg/kg, route oral; conditions: in vivo; in short: as §1
Lung [11] = assay: Drug uptake in mouse lung at 50 mg/kg, po in 20% HP-beta-CD measured at 8 hrs post dose; format: ADME, organism-based; design: dose 50 mg/kg, route oral; conditions: in vivo; in short: as §1
Heart [12] = assay: Drug uptake in mouse heart at 50 mg/kg, po in 20% HP-beta-CD measured at 8 hrs post dose; format: ADME, organism-based; design: dose 50 mg/kg, route oral; conditions: in vivo; in short: as §1
[13] = Drug uptake in mouse fat at 50 mg/kg, po in 20% HP-beta-CD measured at 8 hrs post dose; format: ADME, organism-based, Adipose tissue; design: dose 50 mg/kg, route oral; conditions: in vivo; in short: as §1
[14] = Drug uptake in mouse skeletal muscle at 50 mg/kg, po in 20% HP-beta-CD measured at 8 hrs post dose; format: ADME, organism-based, Muscle tissue; design: dose 50 mg/kg, route oral; conditions: in vivo; in short: as §1
Trypanosoma cruzi = assay: Antitrypanosomal activity against Trypanosoma cruzi Y luc infected in mouse assessed as inhibition of parasitemia at 50 mg/kg, po bid in 20% Kolliphor administered for 4 consecutive days starting on day 3 of infection measured on day 7 post infection relative to vehicle-treated control; format: functional
In short: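 Female Swiss Webster mice, 8 weeks old, infected ip with 10^5 T. cruzi Y luc trypomastigotes. Only mice with detectable luminescence on day 3 were treated. Compound given by oral gavage bid for four days, as a suspension in 20% HPβCD or a solution in 20% Kolliphor, five mice per group. Vehicle group and benznidazole 50 mg/kg served as controls. On day 7, mice were injected ip with 150 mg/kg d-luciferin and imaged after 5 min under isoflurane. Percent inhibition calculated against untreated mice; two-tailed paired t test.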

C2C12 = assay: Cytotoxicity against mouse C2C12 cells up to 10 uM; format: cell-based
In short: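 Mouse C2C12 myoblasts infected with T. cruzi CA-I/72, then exposed at 24 h postinfection to compound at 10 μM down to 5 pM in 5-fold steps for 72 h at 37 °C. Cells fixed in paraformaldehyde, stained with DAPI and scored by automated imaging. Triplicate wells; uninfected and infected untreated wells as controls.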

[15] = Half life in mouse at 50 mg/kg, po in 20% Kolliphor; format: ADME, organism-based; design: dose 50 mg/kg, route oral; conditions: in vivo
In short: (§2)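 Female Swiss Webster mice, 8 weeks old, given one oral gavage dose of 50 mg/kg as a 10 mg/mL preparation in the named vehicle (20% HPβCD suspension or 20% Kolliphor). Plasma sampled at about 0.25, 0.5, 1, 2, 4, 6, 8, 12 and 24 h, n = 3 per time point. Protein precipitated with 5 volumes acetonitrile, filtered, then LC-MS/MS. Values are averages of three mice.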

[16] = Half life in mouse at 50 mg/kg, po in 20% HP-beta-CD; format: ADME, organism-based; design: dose 50 mg/kg, route oral; conditions: in vivo; in short: as §2
[17] = Tmax in mouse at 50 mg/kg, po in 20% Kolliphor; format: ADME, organism-based; design: dose 50 mg/kg, route oral; conditions: in vivo; in short: as §2
[18] = Tmax in mouse at 50 mg/kg, po in 20% HP-beta-CD; format: ADME, organism-based; design: dose 50 mg/kg, route oral; conditions: in vivo; in short: as §2
[19] = Cmax in mouse at 50 mg/kg, po in 20% Kolliphor; format: ADME, organism-based; design: dose 50 mg/kg, route oral; conditions: in vivo; in short: as §2
[20] = Cmax in mouse at 50 mg/kg, po in 20% HP-beta-CD; format: ADME, organism-based; design: dose 50 mg/kg, route oral; conditions: in vivo; in short: as §2
[21] = AUClast in mouse at 50 mg/kg, po in 20% Kolliphor; format: ADME, organism-based; design: time 0 - last, dose 50 mg/kg, route oral; conditions: plasma; in short: as §2
[22] = AUClast in mouse at 50 mg/kg, po in 20% HP-beta-CD; format: ADME, organism-based, Plasma; design: time 0 - last, dose 50 mg/kg, route oral; conditions: plasma; in short: as §2
[23] = Clearance in mouse at 50 mg/kg, po in 20% Kolliphor; format: ADME, organism-based; design: dose 50 mg/kg, route oral; conditions: in vivo; in short: as §2
[24] = Clearance in mouse at 50 mg/kg, po in 20% HP-beta-CD; format: ADME, organism-based; design: dose 50 mg/kg, route oral; conditions: in vivo; in short: as §2
Intestine [25] = assay: Drug uptake in mouse intestine at 50 mg/kg, po in 20% Kolliphor measured at 8 hrs post dose; format: ADME, organism-based; design: dose 50 mg/kg, route oral; conditions: in vivo; in short: as §1
Hepatocyte = assay: Cytotoxicity against mouse hepatocytes assessed as growth inhibition after 72 hrs by Cell Titer Glo assay
Cardiomyocyte = assay: Cytotoxicity against mouse cardiomyocytes assessed as growth inhibition after 72 hrs by Cell Titer Glo assay

With `O=C(N[C@H](Cc1c[nH]c2ccccc12)C(=O)Nc1ccncc1)c1ccc(N2CCN(c3ccc(F)c(F)c3)CC2)cc1F` the Drug uptake (Intestine [1]) was “Active”, the Drug uptake (Liver [2]) was “Active” and the Drug uptake (Lung [3]) was “Active”. The Drug uptake (Heart [4]) was “Active”, the Drug uptake [5] was “Active” and the Drug uptake [6] was “Active”. For the same compound, the Drug uptake (Brain [7]) was “Active”, the Drug uptake (Brain [8]) was “Active” and the Drug uptake (Brain [9]) was “Active”. For the same compound, the Drug uptake (Liver [10]) was “Active”, the Drug uptake (Lung [11]) was “Active” and the Drug uptake (Heart [12]) was “Active”. For the same compound, the Drug uptake [13] was “Active”, the Drug uptake [14] was “Active” and the inhibition in vivo at 50 mg/kg (Trypanosoma cruzi) was 98.6%. For the same compound, the Activity (C2C12) was “Non-toxic”, the half-life [15] was 4.55 h and the half-life [16] was 1.45 h. For the same compound, the Tmax [17] was 4 h, the Tmax [18] was 2.67 h and the Cmax [19] was 2080 nM. The Cmax [20] was 640 nM, the AUC(0-t) [21] was 17.7 µM·h and the AUC(0-t) [22] was 2.37 µM·h. The CL/F [23] was 83.5 mL/min/kg, the CL/F [24] was 562 mL/min/kg and the Drug uptake (Intestine [25]) was “Active”. The pEC50 (Hepatocyte) was under 4.05 and the pEC50 (Cardiomyocyte) was under 4.05.
